# Source: PubChem BioAssay AID652011 (Sanford-Burnham Center for Chemical Genomics, 2013)
# “And” between values parts separate entries of the source, which are not always exact repeats. Equal values may be shown once.
# Molecular target: Hypoxia-inducible factor 1-alpha (Homo sapiens) (UniProt Q16665)
# Experiment: HIF-1a and HIF-2a reporter inhibitors, SAR follow-up, cell-based, luminescence, MIAPaCa-2, 786-0, panel (AID 652011)
# Settings: MIAPaCa-2/PANC HIF reporter, luciferase luminescence, desferoxamine, overnight, HIF1a, run 1; at 99 µM (top of the series)
# How it was run: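 Also added: desferoxamine added before compound. Dosing: compounds from 10 mM and 0.3125 mM stocks, 1% DMSO final. Timing: overnight seeding and compound exposure, 37 °C, 5% CO2, 10-min detection. Detection: luciferase luminescence with One-Glo reagent.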
# Hypoxia-inducible factor 1-alpha (Homo sapiens), sequence (Q16665 whole entry, looked up): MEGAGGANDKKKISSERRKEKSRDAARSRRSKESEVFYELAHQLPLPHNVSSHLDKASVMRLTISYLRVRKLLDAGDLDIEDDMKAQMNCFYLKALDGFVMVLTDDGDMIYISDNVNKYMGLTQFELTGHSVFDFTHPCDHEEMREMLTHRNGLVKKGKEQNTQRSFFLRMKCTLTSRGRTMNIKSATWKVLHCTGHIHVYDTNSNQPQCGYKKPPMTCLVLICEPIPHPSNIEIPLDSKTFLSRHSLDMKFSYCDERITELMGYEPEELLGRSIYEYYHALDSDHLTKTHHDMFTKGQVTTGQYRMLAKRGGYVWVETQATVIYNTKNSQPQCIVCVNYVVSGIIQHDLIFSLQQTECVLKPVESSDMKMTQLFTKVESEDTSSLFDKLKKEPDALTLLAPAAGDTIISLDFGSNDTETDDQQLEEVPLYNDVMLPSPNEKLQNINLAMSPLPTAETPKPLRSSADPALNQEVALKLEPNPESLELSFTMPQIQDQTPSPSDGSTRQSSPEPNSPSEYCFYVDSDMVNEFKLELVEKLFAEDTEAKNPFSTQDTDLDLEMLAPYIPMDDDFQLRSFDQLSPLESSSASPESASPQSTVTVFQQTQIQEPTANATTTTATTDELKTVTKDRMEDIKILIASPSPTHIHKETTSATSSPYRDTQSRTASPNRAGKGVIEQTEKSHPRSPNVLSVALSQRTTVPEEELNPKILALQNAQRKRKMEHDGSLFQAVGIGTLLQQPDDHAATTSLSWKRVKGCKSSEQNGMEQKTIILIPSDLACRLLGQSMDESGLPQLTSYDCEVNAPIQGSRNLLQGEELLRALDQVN
row,Compound,inhibition
1,CCCCc1ccc(-c2noc(CCC(=O)NC(C)(C)C)n2)cc1,86.1%
2,CC(C)CNC(=O)CCc1nc(-c2ccc(C(C)(C)C)cc2)no1,-21.6%
3,CCOc1ccc(-c2noc(CCC(=O)O)n2)cc1,73.4%
4,CC(C)(C)c1ccc(-c2noc(CCC(=O)N3CCCCC3)n2)cc1,102%
5,CC(C)(C)NC(=O)CCc1nc(-c2ccccc2)no1,-47.1%
6,CCCNC(=O)CCc1nc(-c2ccc(C(C)(C)C)cc2)no1,-1.08%
7,COc1ccccc1NC(=O)CCc1nc(-c2ccc(C(C)(C)C)cc2)no1,67.6%
8,CCc1ccc(-c2noc(CCC(=O)NC(C)(C)C)n2)cc1,-38.3%
9,C=CCNC(=O)CCc1nc(-c2ccc(C(C)(C)C)cc2)no1,-8.77%
10,CCNC(=O)CCc1nc(-c2cccc(C)c2)no1,-31.4%
11,O=C(O)CCc1nc(-c2ccccc2)no1,4.64%
12,CNC(=O)CCc1nc(-c2ccc(C)cc2)no1,8.42%
13,CCc1ccc(-c2noc(CCC(=O)NC(C)CC)n2)cc1 (stereo unspecified),-51.7%
14,CC(C)(C)c1ccc(-c2noc(CCC(=O)NC3CC3)n2)cc1,-50.8%
15,CC(C)c1ccc(-c2noc(CCC(=O)NC3CC3)n2)cc1,-58.4%
16,CCNC(=O)CCc1nc(-c2ccc(C(C)C)cc2)no1,-33%

row,Compound,inhibition
1,CCC(C)NC(=O)CCc1nc(-c2ccc(C(C)(C)C)cc2)no1 (stereo unspecified),-78.9%
2,CCOc1ccc(-c2noc(CCC(=O)NC)n2)cc1,-41.9%
3,COc1cccc(NC(=O)CCc2nc(-c3ccc(C(C)(C)C)cc3)no2)c1,74.5%
4,CCc1ccc(-c2noc(CCC(=O)NC3CC3)n2)cc1,-66.8%
5,CN(C)C(=O)CCc1nc(-c2ccc(C(C)(C)C)cc2)no1,-59.6% and -77.5%
6,CCNC(=O)CCc1nc(-c2c(Cl)cccc2Cl)no1,13.2%
7,O=C(CCc1nc(-c2ccccc2)no1)NC1CC1,-33.5%
8,COC(=O)CCc1nc(-c2ccc(C(C)(C)C)cc2)no1,92.2%
9,CCNC(=O)CCc1nc(-c2cccc(OC)c2)no1,-42.1%
10,CNC(=O)CCc1nc(-c2ccc(OC)cc2)no1,-51.1%
11,CCNC(=O)CCc1nc(-c2ccc(CC)cc2)no1,-35.2%
12,CCCCc1ccc(-c2noc(CCC(=O)NCC)n2)cc1,-6.32%
13,CCc1ccc(-c2noc(CCC(=O)NC)n2)cc1,-61.6%
14,CC(C)(C)c1ccc(-c2noc(CCC(=O)NC3CCCCC3)n2)cc1,41.6%
15,CCNC(=O)CCc1nc(-c2ccccc2)no1,-39.4%
